Measurements published in ChEMBL document CHEMBL4052818, “Design, Synthesis, and Biological Assessment of Biased Allosteric Modulation of the Urotensin II Receptor Using Achiral 1,3,4-Benzotriazepin-2-one Turn Mimics” (J Med Chem, 2017).
Calls of active or inactive are those of the source. The rule behind the calls is not given here.

Tests used:
[1] = molecular target: T1, Urotensin-2 receptor (Rattus norvegicus) (UniProt P49684); experiment: Allosteric modulation of urotensin-2 receptor in Sprague-Dawley rat thoracic aorta assessed as change in URP-mediated aortic ring contraction by measuring URP Emax at 1 uM preincubated for 15 mins followed by URP addition relative to KCl (reference value: 118 +/- 2%)
T1 sequence (whole entry): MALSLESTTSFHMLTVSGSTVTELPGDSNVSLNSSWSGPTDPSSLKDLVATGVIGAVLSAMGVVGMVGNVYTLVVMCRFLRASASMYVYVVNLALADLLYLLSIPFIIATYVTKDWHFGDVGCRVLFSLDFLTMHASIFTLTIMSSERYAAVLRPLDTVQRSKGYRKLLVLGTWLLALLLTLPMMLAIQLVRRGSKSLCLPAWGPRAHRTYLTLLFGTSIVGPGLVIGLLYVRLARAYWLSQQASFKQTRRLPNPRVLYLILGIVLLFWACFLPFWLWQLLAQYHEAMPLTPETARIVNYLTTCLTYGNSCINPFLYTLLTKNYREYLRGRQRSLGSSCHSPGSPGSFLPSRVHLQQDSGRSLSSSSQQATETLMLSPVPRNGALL

[2] = molecular target: T1, Urotensin-2 receptor (Rattus norvegicus); experiment: Allosteric modulation of urotensin-2 receptor in Sprague-Dawley rat thoracic aorta assessed as change in human urotensin-2-mediated aortic ring contraction by measuring urotensin-2 Emax at 1 uM preincubated for 15 mins followed by urotensin-2 addition relative to KCl (reference value: 103 +/- 2%)
[3] = molecular target: T1, Urotensin-2 receptor (Rattus norvegicus); experiment: Agonist activity at urotensin-2 receptor in Sprague-Dawley rat thoracic aorta assessed as induction of aortic ring contraction at 10^-5 M incubated for 15 mins
Outline: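 Endothelium-denuded 4 mm thoracic aortic rings from adult male rats (250–300 g) were held in organ baths of oxygenated Krebs–Henseleit. A 40 mM KCl contraction served as the initial control. Each analogue was added alone at 10−5 M, and the contraction was expressed as % of the KCl response.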

[4] = molecular target: T1, Urotensin-2 receptor (Rattus norvegicus); experiment: Allosteric modulation of urotensin-2 receptor in Sprague-Dawley rat thoracic aorta assessed as change in human urotensin-2-mediated aortic ring contraction by measuring urotensin-2 Emax at 10^-5M preincubated for 15 mins followed by urotensin-2 addition relative to KCl (reference value: 103 +/- 2%)
[5] = molecular target: T1, Urotensin-2 receptor (Rattus norvegicus); experiment: Allosteric modulation of urotensin-2 receptor in Sprague-Dawley rat thoracic aorta assessed as change in URP-mediated aortic ring contraction by measuring URP Emax at 10^-5M preincubated for 15 mins followed by URP addition relative to KCl (reference value: 118 +/- 2%)
[6] = molecular target: T2, Urotensin-2 receptor (Homo sapiens) (UniProt Q9UKP6); experiment: Allosteric modulation of human urotensin-2 receptor expressed in HEK293 cells assessed as change in URP-induced Gq activation by measuring URP Emax at 10^-5 M preincubated for 30 mins followed by URP addition by BRET assay (reference value: 100 +/- 3%); assay type: cell-based
T2 sequence (whole entry): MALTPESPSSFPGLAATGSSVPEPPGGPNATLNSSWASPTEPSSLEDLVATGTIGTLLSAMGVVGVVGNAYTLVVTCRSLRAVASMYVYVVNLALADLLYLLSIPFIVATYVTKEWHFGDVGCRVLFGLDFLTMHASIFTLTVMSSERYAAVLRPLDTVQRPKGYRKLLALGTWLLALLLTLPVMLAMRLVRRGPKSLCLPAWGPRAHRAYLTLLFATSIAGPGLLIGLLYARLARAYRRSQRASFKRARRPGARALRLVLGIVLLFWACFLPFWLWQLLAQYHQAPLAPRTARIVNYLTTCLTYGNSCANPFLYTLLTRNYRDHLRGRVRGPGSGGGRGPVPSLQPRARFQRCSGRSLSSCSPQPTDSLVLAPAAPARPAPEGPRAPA

[7] = molecular target: T2, Urotensin-2 receptor (Homo sapiens); experiment: Allosteric modulation of human urotensin-2 receptor expressed in HEK293 cells assessed as change in human urotensin-2-induced Gq activation by measuring urotensin-2 Emax at 10^-5 M preincubated for 30 mins followed by urotensin-2 addition by BRET assay (reference value: 100 +/- 3%); assay type: cell-based
[8] = molecular target: T2, Urotensin-2 receptor (Homo sapiens); experiment: Allosteric modulation of human urotensin-2 receptor expressed in HEK293 cells assessed as change in URP-induced G12 activation by measuring URP Emax at 10^-5 M preincubated for 30 mins followed by URP addition by BRET assay (reference value: 100 +/- 7%); assay type: cell-based
[9] = molecular target: T2, Urotensin-2 receptor (Homo sapiens); experiment: Allosteric modulation of human urotensin-2 receptor expressed in HEK293 cells assessed as change in human urotensin-2-induced G12 activation by measuring urotensin-2 Emax at 10^-5 M preincubated for 30 mins followed by urotensin-2 addition by BRET assay (reference value: 100 +/- 6%); assay type: cell-based
[10] = molecular target: T2, Urotensin-2 receptor (Homo sapiens); experiment: Agonist activity at human urotensin-2 receptor expressed in HEK293 cells assessed as G12 activation at 10^-5 M […] by BRET assay; assay type: cell-based
Outline: (§1)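 HEK293-UT cells were transfected with a polycistronic BRET biosensor, 2.5 μg for Gq or 0.5 μg for G12, and grown about 40 h. They were then held 2 h in PBS with 0.1% glucose. The analogue (10−5 M) was added alone with coelenterazine 400A. The GFP10/RlucII ratio (515/410 nm) was read over 5 min and normalized to hUII or URP at 10−5 M.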

[11] = molecular target: T2, Urotensin-2 receptor (Homo sapiens); experiment: Agonist activity at human urotensin-2 receptor expressed in HEK293 cells assessed as Gq activation at 10^-5 M […] by BRET assay; assay type: cell-based; outline: as §1

Emax [1] [%] | Emax [2] [%] | Activity [3] [%] | Emax [4] [%] | Emax [5] [%] | Emax [6] [%] | Emax [7] [%] | Emax [8] [%] | Emax [9] [%] | Activity [10] | Activity [11] | Structure (SMILES)
 |  | < 8 | 118 | 86 |  |  |  |  |  |  | NCCCCN1N=C(CCc2ccc(O)cc2)c2ccccc2N(Cc2ccc(-c3ccccc3)cc2)C1=O
 |  | < 8 | 75 | 99 |  |  |  |  |  |  | NCCCN1N=C(CCc2nc3ccccc3s2)c2ccccc2N(Cc2ccc(-c3ccccc3)cc2)C1=O
 |  | < 8 | 108 | 110 |  |  |  |  |  |  | COc1ccc(/C=C/C2=NN(CCCCN)C(=O)N(Cc3ccc4ccccc4c3)c3ccccc32)cc1
 |  | < 8 | 82 | 84 |  |  |  |  |  |  | COc1ccc(CCC2=NN(CCCCN)C(=O)N(Cc3ccc(-c4ccccc4)cc3)c3ccccc32)cc1
 |  | < 8 | 59 | 111 |  |  |  |  |  |  | NCCCN1N=C(/C=C/c2ccc(O)cc2)c2ccccc2N(Cc2ccc3ccccc3c2)C1=O
 |  | < 8 | 48 | 118 | 92 | 92 | 72 | 103 | inactive | inactive | NCCCCN1N=C(/C=C/c2ccc(O)cc2)c2ccccc2N(Cc2ccc(-c3ccccc3)cc2)C1=O
 |  | < 8 | 59 | 47 |  |  |  |  |  |  | COc1ccc(CCC2=NN(CCCN)C(=O)N(Cc3ccc(-c4ccccc4)cc3)c3ccccc32)cc1
 |  | < 8 | 83 | 284 | 83 | 80 | 106 | 96 | inactive | inactive | COc1ccc(/C=C/C2=NN(CCCCN)C(=O)N(Cc3ccc(-c4ccccc4)cc3)c3ccccc32)cc1
 |  | < 8 | 76 | 120 |  |  |  |  |  |  | COc1ccc(/C=C/C2=NN(CCCN)C(=O)N(Cc3ccc4ccccc4c3)c3ccccc32)cc1
 |  | < 8 | 51 | 115 |  |  |  |  |  |  | NCCCN1N=C(/C=C/c2ccc(O)cc2)c2ccccc2N(Cc2ccc(-c3ccccc3)cc2)C1=O
 |  | < 8 | 55 | 114 |  |  |  |  |  |  | NCCCCN1N=C(/C=C/c2ccc(O)cc2)c2ccccc2N(Cc2ccc3ccccc3c2)C1=O
 |  | < 8 | 106 | 194 |  |  |  |  |  |  | COc1ccc(/C=C/C2=NN(CCCN)C(=O)N(Cc3ccc(-c4ccccc4)cc3)c3ccccc32)cc1
 |  | < 8 | 68 | 112 |  |  |  |  |  |  | NCCCCN1N=C(CCc2nc3ccccc3s2)c2ccccc2N(Cc2ccc(-c3ccccc3)cc2)C1=O
 |  | < 8 | 95 | 90 |  |  |  |  |  |  | NCCCN1N=C(CCc2ccc(O)cc2)c2ccccc2N(Cc2ccc(-c3ccccc3)cc2)C1=O

More lines, now with the values behind:

Structure (SMILES) | Emax [1] [%] | Emax [2] [%] | Activity [3] [%] | Emax [4] [%] | Emax [5] [%] | Emax [6] [%] | Emax [7] [%] | Emax [8] [%] | Emax [9] [%] | Activity [10] | Activity [11]
CC(C)[C@H](NC(=O)[C@@H]1CSSC[C@H](NC(=O)[C@H](C)N)C(=O)N[C@@H](Cc2ccccc2)C(=O)N[C@@H](Cc2ccc(-c3ccccc3)cc2)C(=O)N[C@@H](CCCCN)C(=O)N[C@@H](Cc2ccc(O)cc2)C(=O)N1)C(=O)O | 102 | 61 |  |  |  |  |  |  |  |  | 
COc1ccc(CCC2=NN(CCCCN)C(=O)N(Cc3ccc4ccccc4c3)c3ccccc32)cc1 |  |  | < 8 | 55 | 72 |  |  |  |  |  | 
NCCCN1N=C(CCc2ccc(O)cc2)c2ccccc2N(Cc2ccc3ccccc3c2)C1=O |  |  | < 8 | 107 | 96 |  |  |  |  |  | 
CNCCCN1N=C(CCc2nc3ccccc3s2)c2ccccc2N(Cc2ccc(-c3ccccc3)cc2)C1=O |  |  | < 8 | 76 | 110 |  |  |  |  |  | 
NCCCCN1N=C(CCc2nc3ccccc3s2)c2ccccc2N(Cc2ccc3ccccc3c2)C1=O |  |  | < 8 | 73 | 111 |  |  |  |  |  | 
NCCCCN1N=C(CCc2ccc(O)cc2)c2ccccc2N(Cc2ccc3ccccc3c2)C1=O |  |  | < 8 | 98 | 75 | 78 | 83 | 90 | 98 | inactive | inactive
CNCCCCN1N=C(CCc2nc3ccccc3s2)c2ccccc2N(Cc2cccc3ccccc23)C1=O |  |  | < 8 | 99 | 99 |  |  |  |  |  | 
NCCCN1N=C(CCc2nc3ccccc3s2)c2ccccc2N(Cc2cccc3ccccc23)C1=O |  |  | < 8 | 100 | 101 |  |  |  |  |  | 
COc1ccc(CCC2=NN(CCCN)C(=O)N(Cc3ccc4ccccc4c3)c3ccccc32)cc1 |  |  | < 8 | 55 | 41 |  |  |  |  |  | 
NCCCCN1N=C(CCc2nc3ccccc3s2)c2ccccc2N(Cc2cccc3ccccc23)C1=O |  |  | < 8 | 100 | 124 |  |  |  |  |  | 
NCCCN1N=C(CCc2nc3ccccc3s2)c2ccccc2N(Cc2ccc3ccccc3c2)C1=O |  |  | < 8 | 45 | 117 | 82 | 87 | 115 | 96 | inactive | inactive
CNCCCCN1N=C(CCc2nc3ccccc3s2)c2ccccc2N(Cc2ccc3ccccc3c2)C1=O |  |  | < 8 | 87 | 114 |  |  |  |  |  | 
CNCCCCN1N=C(CCc2nc3ccccc3s2)c2ccccc2N(Cc2ccc(-c3ccccc3)cc2)C1=O |  |  | < 8 | 90 | 91 |  |  |  |  |  | 
